Source: PubChem (several laboratories)
Hits are enriched below; roughly 1.6% of the tested compounds scored in any of these assays.
Apaf-1 inh: inhibitors of human Apaf-1 apoptosome; reconstituted apoptosome caspase-3 activity, DEVD-Rh110 fluorescence; inhibition, % at 20 µM; 330,000 tested, 0.71% active; AID 489030; active means inhibition of at least 40% at 20 µM;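 further: plate controls were DMSO wells for no effect and DEVD-CHO caspase inhibitor wells for full effect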
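Material: reconstituted apoptosome with Apaf-1, cytochrome c, caspase-9, procaspase-3, dATP; medium: pH 7.5 Hepes buffer with CHAPS, BSA, DTT; also added: cytochrome c and DEVD-Rh110 substrate; timing: 30 min plus 50 min, RT; signal: Rh110 fluorescence intensity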
GSTO1 counter: blocks human GSTO1 in RBBP9 counter-screen; P78417; recombinant GSTO1, activity-based probe fluorescence polarization; inhibition, % at 5.96 µM; 300,000 tested, 1.1% active; AID 1974;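 active means inhibition above the campaign mean inhibition plus 3 SD, cut at about 35% in these data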;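 further: 0% = GSTO1-1 with DMSO and 100% = wells lacking GSTO1-1 enzyme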
Target sequence (P78417 whole entry, looked up): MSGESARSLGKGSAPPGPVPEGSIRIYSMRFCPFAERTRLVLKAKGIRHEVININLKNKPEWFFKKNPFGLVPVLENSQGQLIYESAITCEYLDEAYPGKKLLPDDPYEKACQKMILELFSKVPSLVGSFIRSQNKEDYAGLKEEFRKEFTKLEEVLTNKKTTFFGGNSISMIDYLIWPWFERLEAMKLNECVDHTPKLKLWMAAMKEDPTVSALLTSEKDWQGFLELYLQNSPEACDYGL
TDP2 absorb: blocks human TDP2 phosphodiesterase activity | O95551 | recombinant TDP2, T5PNP hydrolysis, p-nitrophenol absorbance 415 nm | inhibition, % at 12.8 µM | 370,000 tested, 0.34% active | AID 720702;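 active means inhibition above the mean of all tested compounds plus 3 SD, set per campaign, cut at about 25% in these data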;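 further: 0% = DMSO with enzyme and 100% = buffer with substrate but no TDP2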
Target sequence (O95551 whole entry, looked up): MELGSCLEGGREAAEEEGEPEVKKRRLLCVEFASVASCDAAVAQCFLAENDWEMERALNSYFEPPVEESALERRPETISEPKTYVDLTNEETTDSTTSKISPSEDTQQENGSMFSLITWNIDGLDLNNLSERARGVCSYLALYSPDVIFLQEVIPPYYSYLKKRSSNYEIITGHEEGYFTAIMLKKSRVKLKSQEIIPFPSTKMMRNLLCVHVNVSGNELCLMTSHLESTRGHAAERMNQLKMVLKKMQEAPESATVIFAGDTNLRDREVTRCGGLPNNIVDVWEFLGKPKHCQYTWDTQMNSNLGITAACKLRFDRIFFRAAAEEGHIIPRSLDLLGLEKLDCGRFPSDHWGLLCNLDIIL
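Material: recombinant human TDP2; quantity: TDP2 enzyme at 120 nM final; medium: Tris-HCl pH 7.5 with MgCl2; compound: single concentration, 12.8 µM nominal, with 1% DMSO; incubation: 2 h enzyme incubation at 37 °C; signal: epi absorbance; measure: percent inhibition; benchmarks: high control without enzyme, low control DMSO plus TDP2; repeats: singlicate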
JMJD2C inh: human JMJD2C demethylase inhibition | 330,000 tested, 0.069% active | GST-JMJD2C(1-420) H3K9me3 demethylation, DELFIA europium | inhibition, % at 2.35 µM | AID 2099 | Q9H3R0;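 active means more than half of a compound's replicate wells show inhibition beyond 50%, single wells judged on their own value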;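 further: signal counts dimethyl H3K9 product captured on neutravidin plate; 0% = median of DMSO wells and 100% = 0.3 times that DMSO median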
PAD4 FP inh: PAD4 (human) enzyme inhibition; Q9UM07; recombinant PAD4, RCA probe fluorescence polarization; inhibition, % at 6.36 µM; 330,000 tested, 0.41% active; AID 485272;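 active means percent inhibition above a cutoff equal to the mean of all tested compounds plus 3 SD, cut at about 15% in these data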;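 further: 0% = PAD4 with RCA probe and DMSO and 100% = probe without PAD4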
SUMO HTRF inh: blocks human SUMOylation mediated by UBC9; AID 2006; P63279; HTRF SUMOylation assay, SAE1/SAE2 + UBC9, in vitro; inhibition, % at 35 µM; 290,000 tested, 0.36% active; in the data active means inhibition above about 50%, passing the limit was not always enough
Target sequence (P63279 whole entry, looked up): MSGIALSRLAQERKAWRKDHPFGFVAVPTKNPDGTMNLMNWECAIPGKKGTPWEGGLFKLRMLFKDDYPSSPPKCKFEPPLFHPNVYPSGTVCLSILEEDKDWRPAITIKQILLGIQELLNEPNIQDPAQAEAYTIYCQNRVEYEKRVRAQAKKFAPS
GSTO1 inh conf: GSTO1 (human) inhibition, confirmation; shares compounds with GSTO1 counter; recombinant GSTO1, probe fluorescence polarization; inhibition, % at 5.96 µM; 2,400 tested, 54% active; AID 2176;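 active means inhibition above the primary screen's cutoff, its mean inhibition plus 3 SD, cut at about 35% in these data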;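 further: loss of polarization as inhibitors block binding of rhodamine sulfonate ester activity probe; 0% = GSTO1 with DMSO and 100% = wells lacking GSTO1 enzyme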
PAD4 confirm: PAD4 (human) inhibition, confirmed; recombinant PAD4, RCA probe fluorescence polarization; 1,200 tested, 28% active; AID 488796; inhibition, % at 6.36 µM; shares compounds with PAD4 FP inh;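 active means mean inhibition across replicates above the hit cutoff set by the earlier primary screen, cut at about 15% in these data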;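 further: inhibitors block active-site labeling by the probe so polarization falls; 0% = PAD4 with probe and DMSO and 100% = probe without PAD4 enzyme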
Apaf-1 inh conf: Apaf-1 inhibition, single-dose confirmed; shares compounds with Apaf-1 inh; reconstituted apoptosome, caspase-3 DEVD-Rh110 fluorescence; inhibition, % at 20 µM; 1,800 tested, 25% active;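 active means mean inhibition of at least 40% at 20 µM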;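 further: plate controls were DMSO wells for no effect and DEVD-CHO caspase inhibitor control wells for full effect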
Rh110 quench: Rh110 signal interference in Apaf-1 inhibitor counter-screen; shares compounds with Apaf-1 inh; 1,800 tested, under 10 active; activation (fluorescence interference), % at 20 µM; Rh110 fluorescence interference, quenched caspase reaction;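 active means signal rise of 40% or more at 20 µM, treated as a fluorescence artifact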
Fluor interf inh: Apaf-1 inhibitor counter-screen fluorescence artifact | fluorescence interference counterscreen, Apaf-1 assay format | 460 tested, under 10 active | shares compounds with Apaf-1 inh | IC50, µM; call rule not given here
* hit, by the source's call; / = no result shown.

SMILES | Apaf-1 inh | GSTO1 counter | TDP2 absorb | JMJD2C inh | PAD4 FP inh | SUMO HTRF inh | GSTO1 inh conf | PAD4 confirm | Apaf-1 inh conf | Rh110 quench | others
COC(=O)c1[nH]c(=O)c2ccccc2c1OCc1ccccc1 | 7 | -3 | 7 | 4 | -3 | 20 | / | / | / | /
O=c1c2ccccc2nc(/C=C/c2cccnc2)n1CCc1ccccc1 | 19 | -10 | -10 | -7 | -1 | 49 | / | / | / | /
CC(=O)c1c2c3c(c(Br)ccc3n(C)c1=O)C(=O)c1ccccc1-2 | 14 | 48* | -3 | 23 | 20* | / | 28 | 8 | / | /
O=C1C(Nc2ccccc2)=C/C(=N/S(=O)(=O)c2cccs2)c2ccccc21 | / | 84* | / | 1 | 63* | 49 | 95* | 58* | / | /
O=C1Cc2ccccc2C(=O)N1c1ccccc1 | 15 | -2 | -2 | 6 | -8 | 26 | / | / | / | /
COc1cc(/C=N/NS(=O)(=O)c2ccc(C)c([N+](=O)[O-])c2)cc([N+](=O)[O-])c1O | 0 | 12 | 10 | 5 | -1 | -23 | / | / | / | /
O=C(CSc1nnc(-c2ccccc2)n1-c1ccc(Cl)cc1)NN=Cc1c[nH]c2ccccc12 | / | / | -4 | / | / | / | / | / | / | /
N#CCCN(CCC#N)C(=O)C1c2ccccc2Oc2ccccc21 | -7 | 52* | 7 | -17 | 101* | 4 | 10 | 7 | / | /
Cc1ccc(C(=O)NNc2cc(N3CCCC3)nc(N3CCCC3)n2)cc1 | 97* | 49* | / | -46 | 8 | 45 | 72* | / | 89* | 8 | Fluor interf inh=>100
Cc1cc(C)c[n+](-c2nc3ccccc3nc2[N-]S(=O)(=O)c2ccc(Cl)cc2)c1 | -17 | 10 | -1 | 1 | 5 | 18 | / | / | / | /
COc1cc(/C=C2/C(=O)N(c3ccc(Br)cc3)N=C2C)cc([N+](=O)[O-])c1O | 30 | 4 | / | -1 | -7 | 22 | / | / | / | /
CCNc1cc(=O)n(C)c(=O)n1C | -21 | -12 | -6 | -7 | -6 | 10 | / | / | / | /
COc1ccc(/C=C2/C(=O)N(c3ccccc3)N=C2C)cc1 | 96* | 47* | / | -1 | 57* | / | 11 | 3 | 16 | -2
CCOc1ccc(-n2c(SCC(=O)Nc3ccc(S(=O)(=O)Nc4cc(C)nc(C)n4)cc3)nnc2-c2ccc(OC)cc2)cc1 | / | / | -6 | / | / | / | / | / | / | /
C/C(=N/NC(=O)Cc1cc(=O)[nH][nH]1)c1ccc([N+](=O)[O-])cc1 | 55* | 57* | -3 | 0 | -10 | 12 | 6 | / | 8 | -6
CC(C)(C)c1ccc(S(=O)(=O)/N=C2\C=C(NS(=O)(=O)c3ccccc3)C(=O)c3ccccc32)cc1 | 46* | 71* | 22 | 30 | 2 | 33 | 67* | / | 53* | 4 | Fluor interf inh=>100
COC(=O)C1CN(Cc2cn(Cc3ccc(OC)cc3)nn2)CCS(=O)(=O)N1Cc1ccc(Cl)cc1 (stereo not drawn) | / | / | -1 | / | / | / | / | / | / | /
CN(C)C=Nc1nonc1-c1ccccc1 | -4 | -4 | -20 | 2 | 0 | 0 | / | / | / | /
COC(=O)c1ccccc1NC1=C/C(=N\S(=O)(=O)c2cccs2)c2ccccc2C1=O | 92* | 79* | 12 | -15 | 38* | 58 | 84* | 35* | 94* | 14 | Fluor interf inh=>100
COc1cc(NS(=O)(=O)c2ccc(C)cc2)c2ncccc2c1 | 37 | 29 | -2 | 0 | -5 | -93 | / | / | / | /
O=C1Nc2ccc(S(=O)(=O)NCc3ccccn3)c3cccc1c23 | -2 | / | 0 | -16 | / | 47 | / | / | / | /
COC(=O)CCC(=O)OC1(C)C(=O)C=C2C=C(C3CC3)N(CCc3ccccn3)C=C2C1=O (stereo not drawn) | 53* | 43* | 22 | 6 | 10 | 6 | 17 | / | 38 | 4
CN1/C(=C\C(=O)COC(=O)c2nccnc2N)C(C)(C)c2ccccc21 | 8 | 9 | 5 | -3 | -4 | / | / | / | / | /
COc1ccc(CNC(=O)c2c(C)oc3c2C(=O)c2ccccc2C3=O)cc1 | 67* | 53* | 16 | 5 | -7 | 62 | 35* | / | 71* | 12 | Fluor interf inh=>100
Cc1nc2sc(C(=O)NCc3ccc4c(c3)OCO4)c(N)c2c(C)c1Cl | / | / | -3 | / | / | / | / | / | / | /
SMILES | Apaf-1 inh | GSTO1 counter | TDP2 absorb | JMJD2C inh | PAD4 FP inh | SUMO HTRF inh | GSTO1 inh conf | PAD4 confirm | Apaf-1 inh conf | Rh110 quench | others
O=c1[nH]nc(CNc2ccc(O)cc2)c2ccccc12 | 94* | 82* | 9 | -16 | 55* | 86 | -2 | 3 | 4 | 0
Cc1[nH][nH]c(=O)c1C(c1c(C)[nH][nH]c1=O)c1cn(Cc2cccc3ccccc23)c2ccccc12 | 95* | 55* | 60* | 68* | 31* | 79 | 41* | 25* | 51* | 11 | Fluor interf inh=>100
COc1cccc2c(=O)c3cccc(N)c3[nH]c12 | 70* | 67* | 2 | -10 | -6 | 47 | 14 | / | 2 | -4
O=C(N1CCc2[nH]c3ccccc3c2C1)C(F)(F)F | -10 | 88* | 4 | 10 | 58* | -10 | 7 | -3 | / | /
O=C1CCN2C=Nc3cccc4ccc1c2c34 | 43* | 40* | 23 | 22 | 13 | 66* | 9 | / | 28 | 2
O=C1c2c(O)cccc2C(C2OC(CO)[C@@H](O)[C@H](O)[C@H]2O)c2cc(CO)cc(O)c21 (stereo partly drawn) | 5 | / | 0 | -1 | -5 | / | / | / | / | /
CCOC(=O)c1c(CN(C)C)n(C)c2c(O)c(N=NC(N)=O)c3ccc(Br)cc3c12 | 95* | 49* | 14 | -2 | -10 | 24 | 29 | / | 53* | 15 | Fluor interf inh=>100
COC(=O)[C@]12C[C@H](CC(=O)NCCc3ccccc3OC)C(=O)N(Cc3cccc4ccccc34)C1=C[C@H](C1CCCC1)O[C@@H]2C | / | / | -8 | / | / | / | / | / | / | /
Oc1ccc(NCc2cccc(OCc3ccccc3)c2)cc1 | 91* | 82* | 8 | -1 | 6 | 80 | 6 | / | 29 | 4
CC(C)(C)c1ccc(-c2nnc(SCC(=O)c3ccc([N+](=O)[O-])cc3)n2-c2ccc(Cl)cc2)cc1 | / | / | 0 | / | / | / | / | / | / | /
Nc1c(N2CCCC2)cc(Cl)c2nonc12 | 96* | 95* | / | 6 | 7 | / | 49* | / | 75* | 4 | Fluor interf inh=>100
CN(C)CC(=O)N[C@H]1C[C@@H]2O[C@H](CO)CC[C@@H]2O[C@@H]1CCc1ccc(-c2ccc(F)cc2)cc1 | / | / | -7 | / | / | / | / | / | / | /
Oc1ccc(/C=N/Nc2cc(N3CCCC3)nc(N3CCCC3)n2)cc1O | 60* | 46* | -4 | -3 | 1 | 63* | 79* | / | 89* | 3 | Fluor interf inh=>100
